Test results reported in ChEMBL document CHEMBL4673294, “The discovery of quinoline derivatives, as NF-κB inducing kinase (NIK) inhibitors with anti-inflammatory effects in vitro, low toxicities against T cell growth” (Bioorg Med Chem, 2021).

Assays:
[1] = Cytotoxicity against mouse T cells assessed as cell growth inhibition at 10 uM after 48 hrs by CCK8 assay; format: cell-based
Summary of the method: (§1)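 Unstimulated mouse splenic T cells (no Con A) exposed to compound at 10 μM; growth measured by absorbance, with rate computed from test, blank and control well absorbances; mean ± SD of three independent experiments.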

[2] = target: T1, Mitogen-activated protein kinase kinase kinase 14 (Homo sapiens, UniProt Q99558); assay: Inhibition of recombinant N-terminal GST-fused human NIK (319 to 947 residues) expressed in baculovirus expression system incubated for 120 mins in presence of ATP by ADP-glo based luminescence assay
Summary of the method: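 NIK kinase activity by ADP-Glo: human recombinant MAP3K14 in Tris pH 7.5 buffer with 100 μM Na3VO4, 2 mM DTT, 0.02 mg/mL BSA, 2 mM MgCl2, 5% DMSO; 10 μM ATP; 120 min at room temperature. ADP-Glo reagent 40 min, then detection reagent 40 min; luminescence converted to ADP via standard curve. IC50 from curve fitting; mean ± SD of two independent experiments.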
Target sequence in this assay (Q99558 whole entry, the tested form may be a part): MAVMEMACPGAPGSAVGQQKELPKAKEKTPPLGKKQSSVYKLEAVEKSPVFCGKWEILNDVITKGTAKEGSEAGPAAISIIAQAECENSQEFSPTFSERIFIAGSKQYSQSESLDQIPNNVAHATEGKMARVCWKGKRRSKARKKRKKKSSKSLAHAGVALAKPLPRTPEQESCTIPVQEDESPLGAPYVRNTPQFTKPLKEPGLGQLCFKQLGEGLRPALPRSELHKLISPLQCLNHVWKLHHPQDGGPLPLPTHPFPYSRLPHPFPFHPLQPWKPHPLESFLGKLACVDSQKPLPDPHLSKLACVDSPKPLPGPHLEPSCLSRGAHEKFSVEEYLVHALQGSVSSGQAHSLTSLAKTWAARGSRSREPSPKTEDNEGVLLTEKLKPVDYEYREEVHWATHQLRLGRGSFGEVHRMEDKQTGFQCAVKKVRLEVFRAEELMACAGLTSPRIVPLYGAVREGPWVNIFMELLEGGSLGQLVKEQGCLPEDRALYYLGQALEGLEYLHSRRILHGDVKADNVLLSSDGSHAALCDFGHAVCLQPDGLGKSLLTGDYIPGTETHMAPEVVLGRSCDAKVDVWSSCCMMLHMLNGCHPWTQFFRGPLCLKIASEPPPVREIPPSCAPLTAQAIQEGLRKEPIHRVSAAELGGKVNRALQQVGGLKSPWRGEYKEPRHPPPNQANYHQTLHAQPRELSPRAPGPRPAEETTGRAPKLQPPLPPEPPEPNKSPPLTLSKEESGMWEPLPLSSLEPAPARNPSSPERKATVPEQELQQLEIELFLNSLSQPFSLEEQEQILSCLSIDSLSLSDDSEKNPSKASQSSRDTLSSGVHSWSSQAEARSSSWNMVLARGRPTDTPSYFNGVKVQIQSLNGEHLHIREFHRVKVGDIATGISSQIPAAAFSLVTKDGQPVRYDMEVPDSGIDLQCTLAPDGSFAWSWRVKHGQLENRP

[3] = Antiinflammatory activity in mouse T cells assessed as inhibition of ConA-induced induced T cell proliferation at 2 uM incubated for 48 hrs by CCK8 assay relative to control; format: functional
Summary of the method: (§2)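 Mouse splenic T cells, isolated by negative selection kit, seeded at 2×10^6 cells/mL in RPMI with penicillin/streptomycin and glutamine. Compound at 2 or 0.4 μM (triplicate wells), DMSO control; Con A 5 μg/mL added, 48 h at 37 °C, 5% CO2. CCK8 absorbance; inhibition rate from test, blank and control wells; three independent experiments.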

[4] = tested on: J774; assay: Antiinflammatory activity in mouse J774 cells assessed as inhibition of LPS-induced NO production at 1 uM preincubated for 2 hrs followed by LPS stimulation and measured after 22 hrs by Griess reagent based assay relative to control; format: functional; details: time 24 hrs
[5] = Antiinflammatory activity in mouse T cells assessed as inhibition of ConA-induced induced T cell proliferation at 0.4 uM incubated for 48 hrs by CCK8 assay relative to control; format: functional; summary of the method: as §2
[6] = target: T1, Mitogen-activated protein kinase kinase kinase 14; assay: Inhibition of recombinant N-terminal GST-fused human NIK (319 to 947 residues) expressed in baculovirus expression system assessed as residual activity at 2 uM incubated for 120 mins in presence of ATP by ADP-glo based luminescence assay relative to control
Summary of the method: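 Single-point NIK enzyme activity at 2 μM compound with 10 μM ATP; human recombinant MAP3K14, 120 min room-temperature reaction, ADP-Glo luminescence read-out converted to ADP concentration.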
Target sequence in this assay (Q99558 whole entry, looked up, the tested form may be a part): as the sequence (Q99558 whole entry, the tested form may be a part) above

[7] = Cytotoxicity against mouse T cells assessed as cell growth inhibition at 10 uM after 48 hrs by CCK8 assay relative to control; format: cell-based; details: read-out: GI; summary of the method: as §1
[8] = tested on: JJN-3; assay: Antiproliferative activity against human JJN-3 cells transfected with plasmid expressing NIK; format: functional, cell-based
[9] = AUC (0 to infinity) in Sprague-Dawley rat at 1 mg/kg, iv administered as single bolus dose by LC-MS analysis; format: ADME, organism-based; parameters: route intravenous, time infinity, dose 1 mg/kg; details: in vivo
Summary of the method: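 Male Sprague-Dawley rats, 8 weeks old, fasted overnight, received a single rapid tail-vein bolus. Vehicle was DMSO:PEG200:saline 20:20:60 v/v/v at 0.2 mg/mL. Plasma concentrations were followed over time. Plasma was deproteinised with acetonitrile containing verapamil and glibenclamide, diluted with water and analysed by LC/MS. Values are mean ± SD, n = 3 rats.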

[10] = Cmax in Sprague-Dawley rat at 10 mg/kg, po administered as single dose by LC-MS analysis; format: ADME, organism-based; parameters: route oral, dose 10 mg/kg; details: in vivo
Summary of the method: (§3)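 Male Sprague-Dawley, 8 weeks old, fasted overnight, n = 3; single gavage at 10 mg/kg as 1 mg/mL suspension in 0.5% CMC-Na/0.2% Tween 80. Plasma precipitated with acetonitrile plus internal standards; LC/MS quantitation.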

[11] = Elimination half life in rat liver microsomes incubated for 10 mins followed by potassium phosphate buffer addition and measured up to 60 mins by LC-MS analysis; format: ADME, Microsome; details: time <=70 min, read-out: LambdaZ
Summary of the method: (§4)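 The test compound was pre-incubated with liver microsomes at 37 °C for 10 min. NCF60 wells received 100 mM potassium phosphate buffer and were incubated 1.0 h at 37 °C. The reaction was stopped with a 1:1 tolbutamide/labetalol mixture at 0, 5, 15, 30 and 60 min, then vortexed and centrifuged at 4 °C. Remaining parent compound in the supernatant was measured by LC-MS, and T1/2 was calculated by first-order kinetics.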

[12] = Elimination half life in monkey liver microsomes incubated for 10 mins followed by potassium phosphate buffer addition and measured up to 60 mins by LC-MS analysis; format: ADME, Macaca mulatta, Microsome; details: rhesus monkey, time <=70 min, read-out: LambdaZ; summary of the method: as §4
[13] = Half life in Sprague-Dawley rat at 10 mg/kg, po administered as single dose by LC-MS analysis; format: ADME, organism-based; details: in vivo; summary of the method: as §3
[14] = AUC (0 to infinity) in Sprague-Dawley rat at 10 mg/kg, po administered as single dose by LC-MS analysis; format: ADME, organism-based; parameters: route oral, time infinity, dose 10 mg/kg; details: in vivo
Summary of the method: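 Male Sprague-Dawley rats, 8 weeks old, fasted overnight, were dosed once by oral gavage. The compound was suspended at 1.0 mg/mL in saline with 0.5% CMC-Na and 0.2% Tween 80. Plasma concentrations were followed over time. Plasma was deproteinised with acetonitrile containing verapamil and glibenclamide, diluted with water and analysed by LC/MS. Values are mean ± SD, n = 3 rats.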

[15] = Initial plasma concentration in Sprague-Dawley rat at 1 mg/kg, iv administered as single bolus dose by LC-MS analysis; format: ADME, organism-based
Summary of the method: (§5)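 Male Sprague-Dawley, 8 weeks old, fasted overnight, n = 3; single IV bolus via tail vein at 1.0 mg/kg in DMSO:PEG200:saline 20:20:60 (0.2 mg/mL). Plasma protein-precipitated with acetonitrile containing internal standards, analysed by LC/MS.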

[16] = Intrinsic clearance in monkey liver microsomes assessed per mg protein incubated for 10 mins followed by potassium phosphate buffer addition and measured up to 60 mins by LC-MS analysis; format: ADME, Macaca mulatta, Microsome; details: rhesus monkey, time <=70 min, read-out: CLH
Summary of the method: (§6)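 Rat, dog, monkey and human liver microsomes: compound preincubated with microsomes 10 min at 37 °C; samples quenched at 0, 5, 15, 30, 60 min with tolbutamide/labetalol, plus a 60 min no-cofactor control with 100 mM potassium phosphate buffer. Centrifuged, remaining compound by LC-MS; T1/2 and CL by first-order kinetics.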

[17] = Elimination half life in dog liver microsomes incubated for 10 mins followed by potassium phosphate buffer addition and measured up to 60 mins by LC-MS analysis; format: ADME, Canis lupus familiaris, Microsome; details: time <=70 min, read-out: LambdaZ; summary of the method: as §4
[18] = Intrinsic hepatic clearance in rat; format: ADME; details: in vivo, read-out: CLH
Summary of the method: (§7)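 In vivo intrinsic clearance scaled from microsomal CLint (mL/min/mg protein) × microsomal protein per g liver × liver weight per kg body weight.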

[19] = Intrinsic hepatic clearance in human; format: ADME; details: read-out: CLH; summary of the method: as §7
[20] = Intrinsic clearance in dog liver microsomes assessed per mg protein incubated for 10 mins followed by potassium phosphate buffer addition and measured up to 60 mins by LC-MS analysis; format: ADME, Canis lupus familiaris, Microsome; details: time <=70 min, read-out: CLH; summary of the method: as §6
[21] = Clearance in Sprague-Dawley rat at 1 mg/kg, iv administered as single bolus dose by LC-MS analysis; format: ADME, organism-based; details: in vivo; summary of the method: as §5
[22] = Oral bioavailability in Sprague-Dawley rat at 10 mg/kg administered as single dose by LC-MS analysis; format: ADME, organism-based; details: in vivo
[23] = Volume of distribution in Sprague-Dawley rat at 1 mg/kg, iv administered as single bolus dose by LC-MS analysis; format: ADME, organism-based; details: in vivo; summary of the method: as §5
[24] = Tmax in Sprague-Dawley rat at 10 mg/kg, po administered as single dose by LC-MS analysis; format: ADME, organism-based; details: in vivo; summary of the method: as §3
[25] = Intrinsic hepatic clearance in monkey; format: ADME, Macaca mulatta; details: rhesus monkey, in vivo; read-out: CLH; summary of the method: as §7
[26] = Intrinsic clearance in rat liver microsomes assessed per mg protein incubated for 10 mins followed by potassium phosphate buffer addition and measured up to 60 mins by LC-MS analysis; format: ADME, Microsome; details: time <=70 min, read-out: CLH; summary of the method: as §6
[27] = Elimination half life in human liver microsomes incubated for 10 mins followed by potassium phosphate buffer addition and measured up to 60 mins by LC-MS analysis; format: ADME, Microsome; details: time <=70 min, read-out: LambdaZ; summary of the method: as §4
[28] = Intrinsic clearance in human liver microsomes assessed per mg protein incubated for 10 mins followed by potassium phosphate buffer addition and measured up to 60 mins by LC-MS analysis; format: ADME, Microsome; details: time <=70 min, read-out: CLH; summary of the method: as §6
[29] = Half life in Sprague-Dawley rat at 1 mg/kg, iv administered as single bolus dose by LC-MS analysis; format: ADME, organism-based; details: in vivo; summary of the method: as §5
[30] = Intrinsic hepatic clearance in dog; format: ADME, Canis lupus familiaris; details: in vivo, read-out: CLH; summary of the method: as §7

## CC(O)(C#Cc1ccc(N2CCOCC2)c(Nc2ncnc3[nH]ccc23)c1)c1nccs1 (stereo not drawn)
[1]
  Activity: Non-Toxic

## CC(C)(O)C#Cc1ccc2nccc(-c3cn[nH]c3)c2c1
[2]
  IC50: 1720 nM

## CC(O)(C#Cc1ccc2nc(O)cc(-c3cn[nH]c3)c2c1)c1nccs1 (stereo not drawn)
[2]
  IC50: 38.6 nM
[3]
  inhibition at 2 µM: 27.2%
[4]
  inhibition at 1 µM: 31.4%
[5]
  inhibition at 0.4 µM: 23.3%
[1]
  Activity: Non-Toxic

## O=C(Nc1ccc2nccc(-c3cn[nH]c3)c2c1)c1nccs1
[6]
  Activity: 72.3%

## CN1CCN(c2cc(-c3cn[nH]c3)c3cc(C#CC(C)(O)c4nccs4)ccc3n2)CC1 (stereo not drawn)
[2]
  IC50: 175 nM
[3]
  inhibition at 2 µM: 36.7%
[4]
  inhibition at 1 µM: 41%
[7]
  inhibition at 48 h, 10 µM: 30%
[5]
  inhibition at 0.4 µM: 19.4%

## CC(O)(C#Cc1ccc2nccc(-c3cn[nH]c3)c2c1)c1cccs1 (stereo not drawn)
[2]
  IC50: 524 nM

## CC(O)(C#Cc1ccc2nccc(-c3cn[nH]c3)c2c1)c1ccccn1 (stereo not drawn)
[2]
  IC50: 591 nM

## OC1(C#Cc2ccc3nccc(-c4cn[nH]c4)c3c2)CCCC1
[2]
  IC50: 564 nM

## Cn1cc(-c2ccnc3ccc(C#CC(C)(C)O)cc23)cn1
[6]
  Activity: 99.1%

## CC(O)(/C=C/c1ccc2nccc(-c3cn[nH]c3)c2c1)c1nccs1 (stereo not drawn)
[2]
  IC50: 2080 nM

## CN1CCC(n2cc(-c3c[nH]nc3Cl)c3cc(C#CC(C)(C)O)c(F)cc32)CC1
[8]
  EC50: 61 nM

## CC(O)(C#Cc1ccc2nc(OCCN3CCOCC3)cc(-c3cn[nH]c3)c2c1)c1nccs1 (stereo not drawn)
[6]
  Activity: 92%

## CN(C)CCN(C)c1cc(-c2cn[nH]c2)c2cc(C#CC(C)(O)c3nccs3)ccc2n1 (stereo not drawn)
[2]
  IC50: 160 nM
[3]
  inhibition at 2 µM: 22.7%
[4]
  inhibition at 1 µM: 34.6%
[5]
  inhibition at 0.4 µM: 19.9%
[1]
  Activity: Non-Toxic

## CC(O)(C#Cc1ccc2c(c1)N(c1nc(N)ncc1Cl)CC2)c1nccs1 (stereo not drawn)
[2]
  IC50: 4.9 nM
[3]
  inhibition at 2 µM: 59.6%
[4]
  inhibition at 1 µM: 43.9%
[7]
  inhibition at 48 h, 10 µM: 30%
[5]
  inhibition at 0.4 µM: 19%

## CC(O)(C#Cc1ccc2nccc(-c3cn[nH]c3)c2c1)c1nccs1 (stereo not drawn)
[9]
  AUC(0-inf): 408 ng·h/mL
[10]
  Cmax: 311 ng/mL
[11]
  half-life: 12.6 min
[12]
  half-life: 33.2 min
[13]
  half-life: 71.4 min
[2]
  IC50: 22.1 nM
[14]
  AUC(0-inf): 885 ng·h/mL
[15]
  C0: 1000 ng/mL
[16]
  microsomal CLint: 41.8 µL/min/mg
[17]
  half-life: 14.2 min
[3]
  inhibition at 2 µM: 52.5%
[18]
  CLint scaled: 199 mL/min/kg
[19]
  CLint scaled: 40.2 mL/min/kg
[4]
  inhibition at 1 µM: 43.8%
[20]
  microsomal CLint: 97.5 µL/min/mg
[21]
  clearance: 43.3 mL/min/kg
[22]
  bioavailability: 21.7%
[23]
  Vd: 2.73 L/kg
[24]
  Tmax: 54 min
[25]
  CLint scaled: 60.2 mL/min/kg
[26]
  microsomal CLint: 110 µL/min/mg
[5]
  inhibition at 0.4 µM: 36.1%
[27]
  half-life: 33.1 min
[1]
  Activity: Non-Toxic
[28]
  microsomal CLint: 42.6 µL/min/mg
[29]
  half-life: 22.9 min
[30]
  CLint scaled: 140 mL/min/kg

## OC1(C#Cc2ccc3nccc(-c4cn[nH]c4)c3c2)CCCCC1
[2]
  IC50: 6050 nM

## O=C(Nc1ccc2nccc(-c3cn[nH]c3)c2c1)C1CCCC1
[6]
  Activity: 83.6%

## COCCN(C)c1cc(-c2cn[nH]c2)c2cc(C#CC(C)(O)c3nccs3)ccc2n1 (stereo not drawn)
[2]
  IC50: 5.2 nM
[3]
  inhibition at 2 µM: 53.1%
[4]
  inhibition at 1 µM: 51.4%
[7]
  inhibition at 48 h, 10 µM: 30%
[5]
  inhibition at 0.4 µM: 33%

## CNc1cc(-c2cn[nH]c2)c2cc(C#CC(C)(O)c3nccs3)ccc2n1 (stereo not drawn)
[2]
  IC50: 26 nM
[3]
  inhibition at 2 µM: 34.5%
[4]
  inhibition at 1 µM: 46.5%
[5]
  inhibition at 0.4 µM: 18.4%
